# Assay results as given in ChEMBL document CHEMBL4130391, “Novel methyl indolinone-6-carboxylates containing an indole moiety as angiokinase inhibitors” (Eur J Med Chem, 2017).
# pIC50: −log10 of the molar value.
# Assays:
# [1] = target: T1, Vascular endothelial growth factor receptor 2 (Homo sapiens, UniProt P35968); test: Inhibition of N-terminal biotinylated DYKDDDDK tagged human VEGFR2 (790 to 1356 end residues) cytoplasmic domain expressed in baculovirus expression system at 1 uM preincubated for 10 mins followed by fluorescein amidite-labelled peptide substrate addition measured after 1 hr by mobility shift assay relative to control
# T1 sequence (P35968 whole entry, the tested form may be a part): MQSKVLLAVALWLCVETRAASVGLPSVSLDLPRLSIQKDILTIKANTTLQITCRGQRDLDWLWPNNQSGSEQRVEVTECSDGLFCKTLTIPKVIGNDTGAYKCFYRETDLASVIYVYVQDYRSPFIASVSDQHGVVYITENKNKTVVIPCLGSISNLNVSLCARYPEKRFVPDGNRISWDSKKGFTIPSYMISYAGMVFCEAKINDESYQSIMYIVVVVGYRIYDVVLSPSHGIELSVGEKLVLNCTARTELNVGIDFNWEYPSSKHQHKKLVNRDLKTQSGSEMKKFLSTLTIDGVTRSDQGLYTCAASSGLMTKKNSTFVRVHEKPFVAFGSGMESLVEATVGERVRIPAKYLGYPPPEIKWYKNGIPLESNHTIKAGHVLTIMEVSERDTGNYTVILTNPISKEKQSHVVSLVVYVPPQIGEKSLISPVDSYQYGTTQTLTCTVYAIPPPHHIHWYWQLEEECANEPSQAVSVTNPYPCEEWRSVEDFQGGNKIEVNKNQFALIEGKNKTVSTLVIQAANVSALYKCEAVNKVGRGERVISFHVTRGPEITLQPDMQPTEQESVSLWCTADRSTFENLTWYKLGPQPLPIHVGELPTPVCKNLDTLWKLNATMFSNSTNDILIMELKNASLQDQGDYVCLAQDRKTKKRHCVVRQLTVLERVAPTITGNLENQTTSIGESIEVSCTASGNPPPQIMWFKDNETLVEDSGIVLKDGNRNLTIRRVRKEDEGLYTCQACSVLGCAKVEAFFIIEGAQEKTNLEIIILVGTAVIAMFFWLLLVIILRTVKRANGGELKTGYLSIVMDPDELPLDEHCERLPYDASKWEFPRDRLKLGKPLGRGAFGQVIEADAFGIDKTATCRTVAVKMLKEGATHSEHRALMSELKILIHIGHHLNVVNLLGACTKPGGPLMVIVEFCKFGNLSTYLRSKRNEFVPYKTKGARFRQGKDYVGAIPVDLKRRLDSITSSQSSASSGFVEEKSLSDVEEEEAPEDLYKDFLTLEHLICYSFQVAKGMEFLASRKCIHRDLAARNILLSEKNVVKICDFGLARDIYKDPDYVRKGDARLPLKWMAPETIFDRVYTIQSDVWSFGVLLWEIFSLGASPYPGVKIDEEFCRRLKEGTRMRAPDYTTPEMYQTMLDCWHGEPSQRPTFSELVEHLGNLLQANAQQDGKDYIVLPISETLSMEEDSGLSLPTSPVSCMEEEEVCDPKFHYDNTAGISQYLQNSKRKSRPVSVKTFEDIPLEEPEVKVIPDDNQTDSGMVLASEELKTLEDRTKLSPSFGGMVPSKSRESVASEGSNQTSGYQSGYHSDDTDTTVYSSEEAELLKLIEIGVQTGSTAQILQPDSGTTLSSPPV
# In short: (§1)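 Enzyme and compound were preincubated for 10 min at room temperature. FAM-labelled peptide plus ATP was then added and reacted 1 h at 28°C, stopped with EDTA buffer, and run in duplicate. Inhibition = (max − conversion)/(max − min) × 100.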
# [2] = test system: A549; test: Antiproliferative activity against human A549 cells after 72 hrs by MTT assay; type: functional, cell-based; details: A549, 72 h
# [3] = target: Platelet-derived growth factor receptor beta (Homo sapiens, UniProt P09619); test: Inhibition of N-terminal GST tagged human PDGFRbeta (557 to 1106 end residues) cytoplasmic domain expressed in baculovirus expression system preincubated for 10 mins followed by fluorescein amidite-labelled peptide substrate addition measured after 1 hr by mobility shift assay; in short: as §1
# Sequence of Platelet-derived growth factor receptor beta (P09619 whole entry, the tested form may be a part): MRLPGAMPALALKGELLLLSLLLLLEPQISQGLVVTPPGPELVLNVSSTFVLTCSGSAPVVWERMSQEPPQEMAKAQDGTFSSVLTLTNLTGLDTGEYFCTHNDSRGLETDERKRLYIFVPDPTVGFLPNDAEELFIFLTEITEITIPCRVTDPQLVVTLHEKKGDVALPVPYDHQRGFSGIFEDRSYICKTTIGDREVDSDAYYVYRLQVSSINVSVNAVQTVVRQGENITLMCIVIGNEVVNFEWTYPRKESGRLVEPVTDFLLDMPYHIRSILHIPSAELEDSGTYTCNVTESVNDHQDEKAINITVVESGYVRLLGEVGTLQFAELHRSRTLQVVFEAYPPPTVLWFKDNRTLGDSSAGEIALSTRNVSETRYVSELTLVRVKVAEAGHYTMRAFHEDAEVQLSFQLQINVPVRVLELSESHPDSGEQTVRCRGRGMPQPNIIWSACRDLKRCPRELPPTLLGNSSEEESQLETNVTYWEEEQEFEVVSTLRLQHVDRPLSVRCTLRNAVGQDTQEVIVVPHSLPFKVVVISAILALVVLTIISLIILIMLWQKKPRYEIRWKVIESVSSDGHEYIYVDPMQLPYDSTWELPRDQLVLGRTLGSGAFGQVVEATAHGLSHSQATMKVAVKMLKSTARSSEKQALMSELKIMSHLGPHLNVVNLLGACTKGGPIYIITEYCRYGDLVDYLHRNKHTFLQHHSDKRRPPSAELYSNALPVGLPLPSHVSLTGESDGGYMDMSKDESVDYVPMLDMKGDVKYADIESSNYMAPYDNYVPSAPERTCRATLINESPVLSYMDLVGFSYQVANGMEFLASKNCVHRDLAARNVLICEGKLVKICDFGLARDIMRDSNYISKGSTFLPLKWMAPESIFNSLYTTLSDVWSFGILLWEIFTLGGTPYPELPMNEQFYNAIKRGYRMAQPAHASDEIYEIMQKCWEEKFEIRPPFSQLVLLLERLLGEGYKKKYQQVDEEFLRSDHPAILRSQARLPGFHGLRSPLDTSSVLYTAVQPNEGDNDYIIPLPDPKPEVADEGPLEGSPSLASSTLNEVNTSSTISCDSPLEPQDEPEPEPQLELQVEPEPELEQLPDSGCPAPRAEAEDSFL
# [4] = test system: MCF7; test: Antiproliferative activity against human MCF7 cells after 72 hrs by MTT assay; type: functional, cell-based; details: MCF7, 72 h
# [5] = test system: HT-29; test: Antiproliferative activity against human HT-29 cells after 72 hrs by MTT assay; type: functional, cell-based; details: HT-29, 72 h
# [6] = target: T1, Vascular endothelial growth factor receptor 2; test: Inhibition of N-terminal biotinylated DYKDDDDK tagged human VEGFR2 (790 to 1356 end residues) cytoplasmic domain expressed in baculovirus expression system preincubated for 10 mins followed by fluorescein amidite-labelled peptide substrate addition measured after 1 hr by mobility shift assay
# [7] = test system: HT-29; test: Induction of apoptosis in human HT-29 cells assessed as early apoptotic cells at 3 uM measured after 48 hrs by Annexin-V-FITC/propidium iodide staining based flow cytometry (reference value: 0.99 %); type: functional
# [8] = test system: MCF7; test: Induction of apoptosis in human MCF7 cells assessed as early apoptotic cells at 0.3 uM measured after 48 hrs by Annexin-V-FITC/propidium iodide staining based flow cytometry (reference value: 1.32 %); type: functional
# [9] = test system: MCF7; test: Induction of apoptosis in human MCF7 cells assessed as early apoptotic cells at 3 uM measured after 48 hrs by Annexin-V-FITC/propidium iodide staining based flow cytometry (reference value: 1.32 %); type: functional
# [10] = test system: HUVEC; test: Induction of apoptosis in HUVEC assessed as early apoptotic cells at 0.3 uM measured after 48 hrs by Annexin-V-FITC/propidium iodide staining based flow cytometry (reference value: 1.78 %); type: functional, Homo sapiens
# [11] = test system: HEK-293T; test: Cytotoxicity against HEK293T cells assessed as reduction in cell viability at 10 uM after 72 hrs by MTT assay; type: cell-based; details: human
# In short: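 HEK293T cells, about 4 × 10^3 per well, were grown in MEM with 10% FBS at 37°C in 5% CO2 for 24 h. Cells were then exposed to compound for 72 h. MTT was added at 5 µg/mL final for 4 h at 37°C and the formazan dissolved in DMSO. Absorbance was read at 492 nm with 630 nm as reference.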
# [12] = target: Fibroblast growth factor receptor 1 (Homo sapiens, UniProt P11362); test: Inhibition of N-terminal GST tagged human FGFR1 (398 to 822 end residues) cytoplasmic domain expressed in baculovirus expression system preincubated for 10 mins followed by fluorescein amidite-labelled peptide substrate addition measured after 1 hr by mobility shift assay
# Sequence of Fibroblast growth factor receptor 1 (P11362 whole entry, the tested form may be a part): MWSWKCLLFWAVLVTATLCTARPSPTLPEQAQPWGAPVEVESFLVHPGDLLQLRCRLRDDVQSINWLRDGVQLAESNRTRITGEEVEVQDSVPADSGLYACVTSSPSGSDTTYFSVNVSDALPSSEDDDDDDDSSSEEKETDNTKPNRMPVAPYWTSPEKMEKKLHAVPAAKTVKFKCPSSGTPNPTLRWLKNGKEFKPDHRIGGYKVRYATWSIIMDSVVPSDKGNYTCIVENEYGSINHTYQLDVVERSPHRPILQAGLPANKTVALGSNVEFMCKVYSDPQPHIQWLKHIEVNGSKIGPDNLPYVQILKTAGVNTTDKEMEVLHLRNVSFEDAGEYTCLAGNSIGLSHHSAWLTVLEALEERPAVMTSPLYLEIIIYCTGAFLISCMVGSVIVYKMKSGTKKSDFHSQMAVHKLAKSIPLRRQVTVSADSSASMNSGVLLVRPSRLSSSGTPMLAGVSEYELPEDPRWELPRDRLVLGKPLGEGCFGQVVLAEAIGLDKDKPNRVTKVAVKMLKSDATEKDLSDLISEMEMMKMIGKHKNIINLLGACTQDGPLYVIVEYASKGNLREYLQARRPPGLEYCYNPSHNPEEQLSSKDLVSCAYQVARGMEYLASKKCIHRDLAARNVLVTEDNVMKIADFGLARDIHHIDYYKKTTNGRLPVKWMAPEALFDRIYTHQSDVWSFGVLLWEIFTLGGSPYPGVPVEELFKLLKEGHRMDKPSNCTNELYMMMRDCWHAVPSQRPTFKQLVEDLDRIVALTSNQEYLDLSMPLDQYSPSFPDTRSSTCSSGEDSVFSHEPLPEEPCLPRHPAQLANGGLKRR
# [13] = test system: HUVEC; test: Induction of apoptosis in HUVEC assessed as late apoptotic cells at 3 uM measured after 48 hrs by Annexin-V-FITC/propidium iodide staining based flow cytometry (reference value: 5.79 %); type: functional, Homo sapiens
# [14] = test system: HUVEC; test: Induction of apoptosis in HUVEC measured after 48 hrs by Annexin-V-FITC/propidium iodide staining based flow cytometry; type: functional, cell-based; details: Homo sapiens
# [15] = test system: HT-29; test: Induction of apoptosis in human HT-29 cells assessed as early apoptotic cells at 0.3 uM measured after 48 hrs by Annexin-V-FITC/propidium iodide staining based flow cytometry (reference value: 0.99 %); type: functional
# [16] = test system: HT-29; test: Induction of apoptosis in human HT-29 cells assessed as early apoptotic cells at 1 uM measured after 48 hrs by Annexin-V-FITC/propidium iodide staining based flow cytometry (reference value: 0.99 %); type: functional
# [17] = test system: HUVEC; test: Induction of apoptosis in HUVEC assessed as early apoptotic cells at 1 uM measured after 48 hrs by Annexin-V-FITC/propidium iodide staining based flow cytometry (reference value: 1.78 %); type: functional, Homo sapiens
# [18] = test system: HT-29; test: Induction of apoptosis in human HT-29 cells assessed as late apoptotic cells at 1 uM measured after 48 hrs by Annexin-V-FITC/propidium iodide staining based flow cytometry (reference value: 10.60 %); type: functional
# [19] = test system: HUVEC; test: Induction of apoptosis in HUVEC assessed as late apoptotic cells at 0.3 uM measured after 48 hrs by Annexin-V-FITC/propidium iodide staining based flow cytometry (reference value: 5.79 %); type: functional, Homo sapiens
# [20] = test system: HT-29; test: Induction of apoptosis in human HT-29 cells assessed as late apoptotic cells at 3 uM measured after 48 hrs by Annexin-V-FITC/propidium iodide staining based flow cytometry (reference value: 10.60 %); type: functional
# [21] = test system: HT-29; test: Induction of apoptosis in human HT-29 cells assessed as late apoptotic cells at 0.3 uM measured after 48 hrs by Annexin-V-FITC/propidium iodide staining based flow cytometry (reference value: 10.60 %); type: functional
# [22] = test system: MCF7; test: Induction of apoptosis in human MCF7 cells assessed as late apoptotic cells at 3 uM measured after 48 hrs by Annexin-V-FITC/propidium iodide staining based flow cytometry (reference value: 13.68 %); type: functional
# [23] = test system: HUVEC; test: Induction of apoptosis in HUVEC assessed as early apoptotic cells at 3 uM measured after 48 hrs by Annexin-V-FITC/propidium iodide staining based flow cytometry (reference value: 1.78 %); type: functional, Homo sapiens
# [24] = test system: HUVEC; test: Induction of apoptosis in HUVEC assessed as late apoptotic cells at 1 uM measured after 48 hrs by Annexin-V-FITC/propidium iodide staining based flow cytometry (reference value: 5.79 %); type: functional, Homo sapiens
# [25] = test system: MCF7; test: Induction of apoptosis in human MCF7 cells assessed as early apoptotic cells at 1 uM measured after 48 hrs by Annexin-V-FITC/propidium iodide staining based flow cytometry (reference value: 1.32 %); type: functional
# [26] = test system: MCF7; test: Induction of apoptosis in human MCF7 cells assessed as late apoptotic cells at 0.3 uM measured after 48 hrs by Annexin-V-FITC/propidium iodide staining based flow cytometry (reference value: 13.68 %); type: functional
# [27] = test system: MCF7; test: Induction of apoptosis in human MCF7 cells assessed as late apoptotic cells at 1 uM measured after 48 hrs by Annexin-V-FITC/propidium iodide staining based flow cytometry (reference value: 13.68 %); type: functional
smiles,measurement,setting,value
COC(=O)c1ccc2c(c1)NC(=O)/C2=C(\Nc1ccc2nc(CN3CCN(C)CC3)oc2c1)c1ccccc1,inhibition,[1],79%
same,pIC50,[2],< 4.00
same,pIC50,[3],6.93
COC(=O)c1ccc2c(c1)NC(=O)/C2=C(\Nc1ccc2c(c1)c(CN1CCN(C)CC1)cn2C)c1ccccc1,pIC50,[4],5.40
same,pIC50,[2],5.21
same,pIC50,[5],6.06
same,pIC50,[6],< 6.00
same,pIC50,[3],7.04
CCn1cc(CN(C)C)c2cc(N/C(=C3\C(=O)Nc4cc(C(=O)OC)ccc43)c3ccccc3)ccc21,pIC50,[4],5.26
same,pIC50,[2],5.12
same,pIC50,[5],5.17
same,pIC50,[3],7.46
COC(=O)c1ccc2c(c1)NC(=O)/C2=C(\Nc1ccc2[nH]cc(CN3CCN(C)CC3)c2c1)c1ccccc1,inhibition,[1],59%
same,pIC50,[2],5.13
same,pIC50,[3],6.87
COC(=O)c1ccc2c(c1)NC(=O)/C2=C(\Nc1ccc(N(C)C(=O)CN2CCN(C)CC2)cc1)c1ccccc1 [NINTEDANIB],pIC50,[4],5.08
same,pIC50,[2],4.65
same,pIC50,[5],6.08
COC(=O)c1ccc2c(c1)NC(=O)/C2=C(\Nc1ccc2c(c1)cc(C(=O)N1CCN(C)CC1)n2C)c1ccccc1,pIC50,[2],4.12
same,pIC50,[5],5.96
same,pIC50,[3],7.35
COC(=O)c1ccc2c(c1)NC(=O)/C2=C(\Nc1ccc2[nH]c(C(=O)N(C)C)cc2c1)c1ccccc1,pIC50,[2],< 4.00
same,pIC50,[5],< 4.00
same,pIC50,[6],< 6.00
COC(=O)c1ccc2c(c1)NC(=O)/C2=C(\Nc1ccc2[nH]c(CN3CCN(C)CC3)cc2c1)c1ccccc1,pIC50,[4],5.49
same,pIC50,[2],4.41
same,pIC50,[5],6.49
same,pIC50,[3],7.03
COC(=O)c1ccc2c(c1)NC(=O)/C2=C(\Nc1ccc2c(c1)c(CN(C)C)cn2C(C)C)c1ccccc1,pIC50,[4],5.25
same,pIC50,[2],5.36
same,pIC50,[5],6.60
same,pIC50,[3],7.31
COC(=O)c1ccc2c(c1)NC(=O)/C2=C(\Nc1ccc2[nH]c(C(=O)N3CCN(C)CC3)cc2c1)c1ccccc1,pIC50,[4],5.81
same,Activity,[7],0.05%
same,Activity,[8],1.27%
same,Activity,[9],0.28%
same,Activity,[10],5.68%
same,Activity,[11],Non-Toxic
same,pIC50,[12],5.82
same,Activity,[13],93.77%
same,Activity,[14],Dose-dependent effect
same,Activity,[15],2.31%
same,pIC50,[2],5.52
same,Activity,[16],0.44%
same,Activity,[17],3.97%
same,Activity,[18],74.82%
same,Activity,[19],17.62%
same,Activity,[20],98.81%
same,Activity,[21],14.15%
same,Activity,[22],94.04%
same,pIC50,[5],5.93
same,Activity,[23],1.51%
same,Activity,[24],77.6%
same,Activity,[25],0.65%
same,pIC50,[3],7.66
same,Activity,[26],18.25%
same,Activity,[27],34.43%
CCn1c(C(=O)N2CCN(C)CC2)cc2cc(N/C(=C3\C(=O)Nc4cc(C(=O)OC)ccc43)c3ccccc3)ccc21,pIC50,[2],4.92
same,pIC50,[5],5.66
same,pIC50,[3],7.41
COC(=O)c1ccc2c(c1)NC(=O)/C2=C(\Nc1ccc2[nH]cc(CN3CCOCC3)c2c1)c1ccccc1,pIC50,[3],6.62
COC(=O)c1ccc2c(c1)NC(=O)/C2=C(\Nc1ccc2c(c1)nc(CN(C)C)n2C)c1ccccc1,pIC50,[4],< 4.00
same,pIC50,[2],< 4.00
same,pIC50,[5],4.05
same,pIC50,[3],7.34
COC(=O)c1ccc2c(c1)NC(=O)/C2=C(\Nc1ccc2c(c1)nc(CN1CCN(C)CC1)n2C)c1ccccc1,pIC50,[4],4.65
same,pIC50,[2],4.39
same,pIC50,[5],6.15
same,pIC50,[3],7.21
COC(=O)c1ccc2c(c1)NC(=O)/C2=C(\Nc1ccc2[nH]cc(CN(C)C)c2c1)c1ccccc1,pIC50,[4],5.40
same,pIC50,[2],5.64
same,pIC50,[5],6.89
same,pIC50,[6],< 6.00
same,pIC50,[3],7.22
COC(=O)c1ccc2c(c1)NC(=O)/C2=C(\Nc1ccc2[nH]c(CN(C)C)cc2c1)c1ccccc1,pIC50,[4],5.63
same,pIC50,[2],4.78
same,pIC50,[5],6.01
COC(=O)c1ccc2c(c1)NC(=O)/C2=C(\Nc1ccc2nc(CN(C)C)oc2c1)c1ccccc1,pIC50,[2],< 4.00
same,pIC50,[6],< 6.00
same,pIC50,[3],< 6.30
COC(=O)c1ccc2c(c1)NC(=O)/C2=C(\Nc1ccc2c(c1)c(CN(C)C)cn2C)c1ccccc1,pIC50,[4],5.64
same,pIC50,[2],5.22
same,pIC50,[5],6.34
same,pIC50,[3],7.19
